High-throughput results as filed in PubChem.
An excerpt weighted towards active compounds, which were near 4.9% of everything screened.
STAT1 inh: reduces IFN-gamma driven STAT1 reporter signal; NIH 3T3 STAT1-luciferase reporter, luminescence; inhibition, % at 5.5 µM; 0.35% of 200,000 active;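 active = inhibition above a set limit, the mean inhibition across all tested compounds plus 3 SD, cut at about 34% in these data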
STAT1 act: increases IFN-gamma driven STAT1 reporter signal; 2.6% of 200,000 active; activation (% of control), % at 5.5 µM; AID 932; NIH 3T3 STAT1-luciferase reporter, luminescence; 100% = IFN-gamma alone, no compound;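 active = activation above the screen-wide mean activation plus 3 SD, cut at about 130% in these data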
STAT3 activator: activators of IL-6 induced STAT3 signaling | AID 871 | activation (% of control), % at 5.6 µM | U3A cells, IL-6 STAT3-luciferase reporter, luminescence; 100% = signal with IL-6 EC80 alone | 0.91% of 190,000 active;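 active = activation above the screen-wide mean of compound activation plus 3 SD, cut at about 130% in these data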
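Material: STAT3-luciferase reporter U3A cells. Controls: IL-6-treated wells, 100% activation. Read-out: % activation versus median of IL-6-stimulated wells. Probe or stimulus: IL-6 stimulus at 33 ng/mL final. Timing: compound 1 h, then IL-6 6 h at 37 °C. Signal: reporter luminescence signal.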
FLuc stim CS: firefly luciferase counter-screen for stimulation assays. P08659. ATPlite luciferase biochemical, luminescence, 10 min; 0 = ATP-free wells, 1 = DMSO control. activation factor at 10 µM. 200,000 tested, under 10 active;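 active = luciferase activation factor, scaled between plate controls, of at least 2 with compound at 10 µM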
Target sequence (P08659 whole entry, looked up): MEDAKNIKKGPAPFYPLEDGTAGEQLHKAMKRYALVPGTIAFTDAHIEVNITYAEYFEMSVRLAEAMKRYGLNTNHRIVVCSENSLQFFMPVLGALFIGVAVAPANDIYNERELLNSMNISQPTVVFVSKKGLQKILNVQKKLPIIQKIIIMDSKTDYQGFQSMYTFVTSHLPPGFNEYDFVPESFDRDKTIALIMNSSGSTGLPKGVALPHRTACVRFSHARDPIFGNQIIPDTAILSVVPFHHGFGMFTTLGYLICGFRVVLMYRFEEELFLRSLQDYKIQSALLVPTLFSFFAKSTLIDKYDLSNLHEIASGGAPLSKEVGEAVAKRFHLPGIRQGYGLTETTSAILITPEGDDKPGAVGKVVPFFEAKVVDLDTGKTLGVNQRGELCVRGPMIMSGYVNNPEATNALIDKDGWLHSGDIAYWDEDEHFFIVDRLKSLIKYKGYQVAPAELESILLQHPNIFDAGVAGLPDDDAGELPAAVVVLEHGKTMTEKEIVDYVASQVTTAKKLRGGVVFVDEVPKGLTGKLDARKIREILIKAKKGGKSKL
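Assay system: Luciferase/luciferin detection reagent, cell-free biochemical luciferase assay / Also added: ATP substrate / Schedule: 10 min at ambient temperature / Measured by: luminescence measurement of luciferase light output / Benchmarks: low control with PBS replacing ATP, high control enzyme plus ATP without compound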
STAT3 blocker: reduces IL-6 driven STAT3 reporter signal; inhibition, % at 5.5 µM; U3A cells, IL-6 STAT3-luciferase reporter, luminescence; host cell line lacks STAT1; 0.89% of 190,000 active;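 active = inhibition above the mean inhibition across all screened compounds plus 3 SD, cut at about 44% in these data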
FLuc inhib CS: counter-screen for luciferase assay inhibitors: firefly luciferase inhibition; inhibition, % at 10 µM; 1.5% of 200,000 active; ATPLite firefly luciferase biochemical luminescence, 10 min; P08659;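 active = inhibition above about 50% when tested at 10 µM, limit read from the data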
Each line names hits and unclear results; the compound was inactive in the other large screens.

CN1C(CC(=O)c2ccccc2)CCCC1CC(O)c1ccccc1 (stereo not drawn)	none
c1ccc(Sc2ncnc3c2oc2ccccc23)cc1	STAT1 act 144
CC(=O)Nc1ccc(NC(=O)COC(=O)CCc2nc3ccccc3s2)cc1	none
Fc1ccc(-n2nnc(-c3cccnc3Cl)n2)cc1	STAT1 act 143.5, FLuc inhib CS 65.6 (no result: STAT3 activator, STAT3 blocker)
CCc1cccc(NC(=O)CSc2nc3c(c(=O)[nH]2)CCCC3)c1	none
COc1ccc(/C=N/N(Cc2ccccc2)c2ccccc2)cc1O	none
COc1ccc(NC(=O)c2cc(C(C)C)on2)c(OC)c1	STAT1 act 138
O=C(Nc1ccccc1)c1sccc1Oc1ccc([N+](=O)[O-])cc1F	none
COC(=O)c1cn(NC(=O)c2cc([N+](=O)[O-])ccc2F)c(=O)c2ccccc12	STAT1 act 139
COc1ccc(C)cc1C1=Nc2ccccc2C1(C)C	none
Nc1ccc2oc(-c3cccc(Br)c3)nc2c1	STAT1 act 146
O=C(N/N=C/c1c[nH]c2ccccc12)c1cc(-c2ccc3ccccc3c2)n[nH]1	STAT1 act 140
Oc1oc(-c2ccccc2)nc1/C=N/c1ccccn1	STAT1 act 128.7
COc1cc(NC(=O)c2ccccn2)cc(OC)c1OC	none
COC(=O)Cc1ccc(NC(=S)N2CCN(c3ccc(OC)cc3)CC2)cc1	none
CCn1cc(CN2CCc3c([nH]c4ccccc34)C2c2cccc(OC)c2)c(C)n1 (stereo not drawn)	STAT3 activator 133.1
CS(=O)(=O)N(CC(=O)NCc1ccco1)c1ccc(OCc2ccccc2)cc1	none
Cc1ccc(C(=O)/C=C/c2c[nH]c3ccccc23)cc1	none
CC(=O)N1CCC(=NNc2nc3ccccc3s2)CC1	STAT1 act 136.4
O=C(Nc1ccc2oc(-c3ccccc3F)nc2c1)c1ncn[nH]1	STAT1 act 136, FLuc inhib CS 53
CN(C(=O)C1CCOC1)c1nnc(-c2ccccn2)s1 (stereo not drawn)	STAT1 act 131.7
COc1cc(/C=N/NC(N)=S)cc(Br)c1OCc1ccccc1F	STAT1 act 128.6
O=c1c2c3c(sc2nc2n1CCCCC2)CCCCC3	none
COc1ccc(CSc2nnc(Cc3sc(-c4ccccc4)nc3-c3ccccc3)o2)cc1	none
COc1cc(/C=N/NS(=O)(=O)c2ccc(C)cc2)ccc1OCc1ccc(C(=O)O)cc1	STAT1 inh 85, STAT3 blocker 54
COc1ccc(-c2cc(COc3ccccc3)on2)cc1	STAT1 act 140.1
COc1ccc(Cc2nc(-c3cccs3)no2)cc1	none
COc1cccc(CN2CCNC(=O)C2CC(=O)N(Cc2cnn(C)c2)C(C)C)c1 (stereo not drawn)	none
O=C(Nc1ccc(N2CCCCC2)cc1)c1cncc(Br)c1	STAT1 act 134
COc1cc(/C=C/c2ccc3cccc([N+](=O)[O-])c3n2)ccc1OCC(=O)O	FLuc inhib CS 57.5
O=C(c1ccco1)N1CCN(C(=O)c2cc(-c3ccccc3)nc3ccccc23)CC1	none
O=C(/C=C/c1ccccc1)Nc1ccc(Br)cn1	STAT1 act 142
Cc1ccc(NC(=O)c2ccc(OC(=O)c3ccco3)cc2)cc1	STAT1 act 133.8
Cc1cc(-c2csc(N)n2)c(C)n1Cc1ccco1	none
O=C(Nc1ccc(C(F)(F)F)cc1)c1ccccc1Br	STAT1 act 128.9
Cc1ccc(OC(=O)Nc2ccccc2)cc1	STAT1 act 144.0, FLuc inhib CS 51.0
Cc1ccc(NS(=O)(=O)c2cccc(C(=O)N/N=C/c3ccc4c(c3)OCCO4)c2)c(C)c1	none
CC(C)Cc1ccc(/C=C/C(=O)N2CCCCC2)cc1	STAT1 act 139
O=C(NC1CCS(=O)(=O)C1)/C(=C\c1ccc(F)cc1)NC(=O)c1ccccc1 (stereo not drawn)	none
O=C(N/N=C/c1ccc2c(c1)OCO2)c1cc(-c2ccc(F)cc2)nc2ccccc12	none
CCOC(=O)C[N+]1(C)CCN(C(C)=O)CC1	none
c1ccc(-c2csc(-c3ccncc3)n2)cc1	STAT1 act 132.7
N#Cc1c(/N=C/c2cccs2)sc2c1CCC2	STAT1 act 140, FLuc inhib CS 62
